Calls of active or inactive are those of the source. The rule behind the calls is not given here.
Assays:
Mus musculus [1] = assay: Compound was tested for the neuroleptic activity as measured by it's antagonism of d-amphetamine induced lethality in grouped mice(GAL) when administered perorally; 1.1-1.9; assay type: functional; settings: po
Rattus norvegicus [2] = assay: Reduction in motor activity in rats following p.o. administration.; assay type: functional
Outline: (§1)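 Rats in groups of five given graded oral doses. Locomotor activity counted per rat over 5 min at the time of peak effect, which was set earlier with a selected dose. MDD50 is the dose giving 50% reduction versus controls, taken from linear regression.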

Mus musculus [3] = assay: Inhibition of tetrabenazine induced depression in mice was following p.o. administration; Inactive.; assay type: functional, organism-based
Mus musculus [4] = assay: Compound was tested for the neuroleptic activity as measured by it's antagonism of d-amphetamine induced lethality in grouped mice(GAL) when administered perorally; Inactive; assay type: functional, organism-based
Mus musculus [5] = assay: Compound was tested for the neuroleptic activity as measured by it's antagonism of d-amphetamine induced lethality in grouped mice(GAL) when administered perorally; Inactive at 20 mg/kg; assay type: functional, organism-based; parameters: dose 20 mg/kg
Mus musculus [6] = assay: Minimum effective dose causing antagonism of tetrabenazine induced depression in mice was determined when administered perorally; assay type: functional; settings: po, read-out: MED
Mus musculus [7] = assay: Compound was tested for the neuroleptic activity as measured by it's antagonism of d-amphetamine induced lethality in grouped mice(GAL) when administered perorally; assay type: functional; settings: po
Mus musculus [8] = assay: Minimum effective dose causing antagonism of tetrabenazine induced depression in mice was determined when administered perorally; Inactive at 25 mg/kg; assay type: functional, organism-based; parameters: dose 25 mg/kg
Mus musculus [9] = assay: Minimum effective dose causing antagonism of tetrabenazine induced depression in mice was determined when administered perorally; Inactive; assay type: functional, organism-based
Mus musculus [10] = assay: Compound was tested for the neuroleptic activity as measured by it''s antagonism of d-amphetamine induced lethality in grouped mice(GAL) when administered perorally; Inactive at 20 mg/kg; assay type: functional, organism-based; parameters: dose 20 mg/kg
Mus musculus [11] = assay: Compound was tested for the neuroleptic activity as measured by it's antagonism of d-amphetamine induced lethality in grouped mice(GAL) when administered perorally; 3.2-5.5; assay type: functional; settings: po
Mus musculus [12] = assay: Compound was tested for the neuroleptic activity as measured by it's antagonism of d-amphetamine induced lethality in grouped mice(GAL) when administered perorally; 2.4-5.6; assay type: functional; settings: po
Mus musculus [13] = assay: Compound was tested for the neuroleptic activity as measured by it's antagonism of d-amphetamine induced lethality in grouped mice(GAL) when administered perorally; 0.09-0.24; assay type: functional; settings: po
Mus musculus [14] = assay: Compound was tested for the neuroleptic activity as measured by it's antagonism of d-amphetamine induced lethality in grouped mice(GAL) when administered perorally; 5.1-9; assay type: functional; settings: po
Rattus norvegicus [15] = assay: Dose causing 50% reduction of motor activity in rats was measured when administered perorally; Inactive at 50 mg/kg; assay type: functional, organism-based; parameters: dose 50 mg/kg; outline: as §1
Mus musculus [16] = assay: Compound was tested for the neuroleptic activity as measured by it's antagonism of d-amphetamine induced lethality in grouped mice(GAL) when administered perorally; 1.1-2.5; assay type: functional; settings: po
Mus musculus [17] = assay: Compound was tested for the neuroleptic activity as measured by it's antagonism of d-amphetamine induced lethality in grouped mice(GAL) when administered perorally; 2.5-3.9; assay type: functional; settings: po
Mus musculus [18] = assay: Compound was tested for the neuroleptic activity as measured by it's antagonism of d-amphetamine induced lethality in grouped mice(GAL) when administered perorally; 1.4-3.1; assay type: functional; settings: po
Mus musculus [19] = assay: Compound was tested for the neuroleptic activity as measured by it's antagonism of d-amphetamine induced lethality in grouped mice(GAL) when administered perorally; 1.6-3.8; assay type: functional; settings: po
Mus musculus [20] = assay: Compound was tested for the neuroleptic activity as measured by it's antagonism of d-amphetamine induced lethality in grouped mice(GAL) when administered perorally; 9-33; assay type: functional; settings: po
Mus musculus [21] = assay: Compound was tested for the neuroleptic activity as measured by it's antagonism of d-amphetamine induced lethality in grouped mice(GAL) when administered perorally; 0.1-0.6; assay type: functional; settings: po
Mus musculus [22] = assay: Minimum effective dose causing antagonism of tetrabenazine induced depression in mice was determined when administered perorally; Inactive at 20 mg/kg; assay type: functional, organism-based; parameters: dose 20 mg/kg
Mus musculus [23] = assay: Compound was tested for the neuroleptic activity as measured by it's antagonism of d-amphetamine induced lethality in grouped mice(GAL) when administered perorally; 0.4-3.1; assay type: functional; settings: po
Mus musculus [24] = assay: Compound was tested for the neuroleptic activity as measured by it's antagonism of d-amphetamine induced lethality in grouped mice(GAL) when administered perorally; 1-15; assay type: functional; settings: po

Structure (SMILES): CCN1CCN(C2=Nc3ccccc3Oc3cscc32)CC1
- ED50 (Mus musculus [1]): 1.4 mg/kg
- MDD50 (Rattus norvegicus [2]): 1.66 mg/kg
- MED (Mus musculus [3]): inactive

Structure (SMILES): COc1ccc2c(c1)Oc1cscc1C(N1CCN(C)CC1)=N2
- ED50 (Mus musculus [4]): inactive
- MED (Mus musculus [3]): inactive

Structure (SMILES): CN1CCN(C2=Nc3ccccc3Sc3c2csc3Cl)CC1
- ED50 (Mus musculus [5]): inactive
- minimal effective dose (Mus musculus [6]): 1.6 mg/kg

Structure (SMILES): CN1CCN(C2=Nc3ccccc3Oc3cscc32)CC1
- ED50 (Mus musculus [7]): 1.4 mg/kg
- MED (Mus musculus [8]): inactive
- MDD50 (Rattus norvegicus [2]): 1.3 mg/kg

Structure (SMILES): CN(C)CCCN1c2ccccc2CCc2ccccc21 [IMIPRAMINE]
- ED50 (Mus musculus [7]): > 50 mg/kg
- minimal effective dose (Mus musculus [6]): 5 mg/kg
- MDD50 (Rattus norvegicus [2]): >20 mg/kg

Structure (SMILES): Cc1ccc2c(c1)Oc1cscc1C(N1CCN(C)CC1)=N2
- MED (Mus musculus [9]): inactive
- ED50 (Mus musculus [10]): inactive

Structure (SMILES): CN1CCN(C2=Nc3cscc3N(C)c3ccc(Cl)cc32)CC1
- minimal effective dose (Mus musculus [6]): 1.56 mg/kg
- MDD50 (Rattus norvegicus [2]): 4.1 mg/kg
- ED50 (Mus musculus [10]): inactive

Structure (SMILES): COc1ccc2c(c1)N=C(N1CCN(CCO)CC1)c1cscc1O2
- ED50 (Mus musculus [4]): inactive
- MED (Mus musculus [3]): inactive

Structure (SMILES): CN1CCN(C2=Nc3cc(Cl)ccc3Nc3ccccc32)CC1 [CLOZAPINE]
- MDD50 (Rattus norvegicus [2]): 21 mg/kg
- ED50 (Mus musculus [11]): 4.2 mg/kg
- MED (Mus musculus [3]): inactive

Structure (SMILES): Cc1ccc2c(c1)N=C(N1CCN(C)CC1)c1cscc1O2
- MDD50 (Rattus norvegicus [2]): 5.96 mg/kg
- MED (Mus musculus [9]): inactive
- ED50 (Mus musculus [12]): 3.6 mg/kg

Structure (SMILES): CN1CCN(C2=Nc3ccccc3Oc3ccc(Cl)cc32)CC1 [LOXAPINE]
- ED50 (Mus musculus [13]): 0.14 mg/kg
- MDD50 (Rattus norvegicus [2]): 0.6 mg/kg
- MED (Mus musculus [3]): inactive

Structure (SMILES): Cc1ccc2c(c1)Oc1cscc1C(N1CCN(CCO)CC1)=N2
- MDD50 (Rattus norvegicus [2]): 37 mg/kg
- MED (Mus musculus [3]): inactive

Structure (SMILES): CCN1CCN(C2=Nc3cc(Cl)ccc3Oc3cscc32)CC1
- ED50 (Mus musculus [14]): 6.8 mg/kg
- MDD50 (Rattus norvegicus [2]): <50 mg/kg
- MED (Mus musculus [3]): inactive

Structure (SMILES): OCCN1CCN(C2=Nc3ccccc3Sc3cscc32)CC1
- ED50 (Mus musculus [7]): 0.2 mg/kg
- MDD50 (Rattus norvegicus [2]): <10 mg/kg
- MED (Mus musculus [3]): inactive

Structure (SMILES): Cc1cc2c(cc1C)Sc1cscc1C(N1CCN(C)CC1)=N2
- ED50 (Mus musculus [4]): inactive
- MED (Mus musculus [3]): inactive

Structure (SMILES): COc1ccc2c(c1)N=C(N1CCN(C)CC1)c1cscc1O2
- ED50 (Mus musculus [4]): inactive

Structure (SMILES): OCCN1CCN(C2=Nc3ccccc3Oc3c2csc3Cl)CC1
- MDD50 (Rattus norvegicus [15]): inactive
- ED50 (Mus musculus [7]): < 10 mg/kg
- MED (Mus musculus [3]): inactive

Structure (SMILES): CN1CCN(C2=Nc3cc(Cl)ccc3Oc3cscc32)CC1
- ED50 (Mus musculus [16]): 1.6 mg/kg
- MDD50 (Rattus norvegicus [2]): 9.6 mg/kg
- MED (Mus musculus [3]): inactive

Structure (SMILES): CN1CCN(C2=Nc3cc(Br)ccc3Oc3cscc32)CC1
- MDD50 (Rattus norvegicus [2]): 16.4 mg/kg
- MED (Mus musculus [3]): inactive
- ED50 (Mus musculus [17]): 3.1 mg/kg

Structure (SMILES): OCCN1CCN(C2=Nc3cc(Cl)ccc3Oc3cscc32)CC1
- MDD50 (Rattus norvegicus [2]): 19.2 mg/kg
- MED (Mus musculus [3]): inactive
- ED50 (Mus musculus [18]): 2 mg/kg

Structure (SMILES): CN1CCN(C2=Nc3cscc3N(C)c3ccc(F)cc32)CC1
- ED50 (Mus musculus [4]): inactive
- minimal effective dose (Mus musculus [6]): 6.25 mg/kg

Structure (SMILES): CN1CCN(C2=Nc3cc(Cl)ccc3Sc3cscc32)CC1
- ED50 (Mus musculus [4]): inactive
- MED (Mus musculus [3]): inactive

Structure (SMILES): OCCN1CCN(C2=Nc3ccccc3Oc3cscc32)CC1
- ED50 (Mus musculus [7]): < 10 mg/kg
- MDD50 (Rattus norvegicus [2]): 5.4 mg/kg
- MED (Mus musculus [3]): inactive

Structure (SMILES): CN1CCN(C2=Nc3cscc3N(C)c3ccccc32)CC1
- ED50 (Mus musculus [7]): 6.5 mg/kg
- minimal effective dose (Mus musculus [6]): 7.6 mg/kg
- MDD50 (Rattus norvegicus [2]): 51 mg/kg

Structure (SMILES): Cc1cccc2c1N=C(N1CCN(CCO)CC1)c1cscc1O2
- ED50 (Mus musculus [10]): inactive

Structure (SMILES): CN1CCN(C2=Nc3ccccc3Oc3c2csc3Cl)CC1
- minimal effective dose (Mus musculus [6]): 12.5 mg/kg
- MDD50 (Rattus norvegicus [2]): <50 mg/kg
- ED50 (Mus musculus [19]): 2.4 mg/kg

Structure (SMILES): CN1CCN(C2=Nc3cscc3Nc3ccc(F)cc32)CC1
- ED50 (Mus musculus [20]): 17.5 mg/kg
- MED (Mus musculus [3]): inactive

Structure (SMILES): CN1CCN(C2=Nc3ccccc3Sc3cscc32)CC1
- ED50 (Mus musculus [21]): 0.2 mg/kg
- MED (Mus musculus [8]): inactive
- MDD50 (Rattus norvegicus [2]): <10 mg/kg

Structure (SMILES): OCCN1CCN(C2=Nc3cc(Br)ccc3Oc3cscc32)CC1
- ED50 (Mus musculus [7]): < 2.5 mg/kg
- MED (Mus musculus [3]): inactive

Structure (SMILES): Cc1ccc2c(c1)N=C(N1CCN(CCO)CC1)c1cscc1O2
- MDD50 (Rattus norvegicus [2]): 27.2 mg/kg
- ED50 (Mus musculus [10]): inactive

Structure (SMILES): CN1CCN(C2=Nc3cscc3Nc3ccc(Cl)cc32)CC1
- ED50 (Mus musculus [7]): ≤ 5 mg/kg
- MED (Mus musculus [3]): inactive

Structure (SMILES): CN1CCN(C2=Nc3cscc3Nc3ccccc32)CC1
- ED50 (Mus musculus [7]): 3.2 mg/kg
- MDD50 (Rattus norvegicus [2]): 15 mg/kg
- MED (Mus musculus [22]): inactive

Structure (SMILES): Cc1cccc2c1N=C(N1CCN(C)CC1)c1cscc1O2
- ED50 (Mus musculus [23]): 1.2 mg/kg
- MDD50 (Rattus norvegicus [2]): >50 mg/kg
- MED (Mus musculus [3]): inactive

Structure (SMILES): CCN1CCN(C2=Nc3cc(C)ccc3Oc3cscc32)CC1
- ED50 (Mus musculus [24]): 3.9 mg/kg
- MDD50 (Rattus norvegicus [2]): <50 mg/kg
- MED (Mus musculus [9]): inactive

Reference: ChEMBL document CHEMBL1121779, “Thiophene systems. 5. Thieno[3,4-b][1,5]benzoxazepines, thieno[3,4-b][1,5]benzothiazepines, and thieno[3,4-b][1,4]benzodiazepines as potential central nervous system agents” (1981)
